Data on two molecules can be found in BindingDB's records for doi:10.1021/np070447m (2008).

Assay [1] addresses Cyclin-dependent kinase 2 (Homo sapiens, UniProt P24941). In words: Inhibition of recombinant CDK2/CycA. In outline:
(§1)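 Purified recombinant kinase, 50 µL reaction. 1 µM [γ-33P]-ATP with substrate; compound added in 10% DMSO. Tested over several concentrations; IC50 in g/mL.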

In assay [2] the target is Proto-oncogene tyrosine-protein kinase Src (Homo sapiens, UniProt P12931). Briefly: Inhibition of recombinant SRC. An outline of the steps: as §1
Chain of Proto-oncogene tyrosine-protein kinase Src (P12931 2-536 limits assumed): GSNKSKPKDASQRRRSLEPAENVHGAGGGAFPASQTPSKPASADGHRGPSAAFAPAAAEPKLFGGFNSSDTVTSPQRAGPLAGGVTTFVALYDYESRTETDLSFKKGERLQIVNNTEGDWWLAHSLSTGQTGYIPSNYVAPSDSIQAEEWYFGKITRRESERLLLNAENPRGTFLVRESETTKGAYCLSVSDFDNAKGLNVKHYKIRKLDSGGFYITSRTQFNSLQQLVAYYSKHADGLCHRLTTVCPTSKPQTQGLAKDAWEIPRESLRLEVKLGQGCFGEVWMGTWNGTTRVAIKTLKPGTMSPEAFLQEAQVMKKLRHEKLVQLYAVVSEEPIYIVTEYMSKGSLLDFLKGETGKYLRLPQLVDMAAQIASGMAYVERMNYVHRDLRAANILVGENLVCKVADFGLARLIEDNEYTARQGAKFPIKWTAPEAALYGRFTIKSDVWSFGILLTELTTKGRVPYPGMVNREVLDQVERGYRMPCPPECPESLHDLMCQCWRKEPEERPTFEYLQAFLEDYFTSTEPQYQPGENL
In another assay the target is Aurora kinase B (Homo sapiens, UniProt Q96GD4). In words: Inhibition of recombinant Aurora B. An outline of the steps:
as §1

For assay [3], the target named is Platelet-derived growth factor receptor beta (Homo sapiens, UniProt P09619). Briefly: Inhibition of recombinant PDGFRbeta.
Chain of Platelet-derived growth factor receptor beta (P09619 whole entry): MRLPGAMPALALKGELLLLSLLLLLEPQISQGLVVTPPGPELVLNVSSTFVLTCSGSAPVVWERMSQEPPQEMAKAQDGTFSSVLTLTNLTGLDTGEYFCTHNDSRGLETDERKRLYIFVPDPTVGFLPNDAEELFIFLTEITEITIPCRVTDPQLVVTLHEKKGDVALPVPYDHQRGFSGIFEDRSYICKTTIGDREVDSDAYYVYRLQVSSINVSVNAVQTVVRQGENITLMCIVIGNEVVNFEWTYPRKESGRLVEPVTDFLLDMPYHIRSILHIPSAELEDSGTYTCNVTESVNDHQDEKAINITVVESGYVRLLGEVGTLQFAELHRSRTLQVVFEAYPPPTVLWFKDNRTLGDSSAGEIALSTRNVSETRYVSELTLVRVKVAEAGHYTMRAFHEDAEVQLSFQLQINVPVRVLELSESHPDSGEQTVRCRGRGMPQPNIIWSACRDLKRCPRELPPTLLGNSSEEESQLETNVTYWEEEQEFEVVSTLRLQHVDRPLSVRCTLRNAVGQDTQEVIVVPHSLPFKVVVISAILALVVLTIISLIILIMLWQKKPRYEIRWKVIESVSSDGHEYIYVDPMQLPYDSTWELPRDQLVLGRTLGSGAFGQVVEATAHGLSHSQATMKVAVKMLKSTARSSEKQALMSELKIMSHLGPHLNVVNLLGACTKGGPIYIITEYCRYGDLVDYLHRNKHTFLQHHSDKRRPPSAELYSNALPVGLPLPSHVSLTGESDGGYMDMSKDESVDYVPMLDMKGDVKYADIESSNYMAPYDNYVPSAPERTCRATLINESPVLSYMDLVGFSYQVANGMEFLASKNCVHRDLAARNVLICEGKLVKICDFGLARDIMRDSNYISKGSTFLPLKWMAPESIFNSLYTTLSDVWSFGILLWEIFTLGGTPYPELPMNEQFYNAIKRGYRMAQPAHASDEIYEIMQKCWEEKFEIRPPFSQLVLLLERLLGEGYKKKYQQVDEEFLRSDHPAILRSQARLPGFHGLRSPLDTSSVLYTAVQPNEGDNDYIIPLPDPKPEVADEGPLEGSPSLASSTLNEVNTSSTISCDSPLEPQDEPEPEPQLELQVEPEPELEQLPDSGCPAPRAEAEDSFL
The target in assay [4] is T1, Serine/threonine-protein kinase PLK4 (Homo sapiens, UniProt O00444).
T1 sequence (O00444 whole entry): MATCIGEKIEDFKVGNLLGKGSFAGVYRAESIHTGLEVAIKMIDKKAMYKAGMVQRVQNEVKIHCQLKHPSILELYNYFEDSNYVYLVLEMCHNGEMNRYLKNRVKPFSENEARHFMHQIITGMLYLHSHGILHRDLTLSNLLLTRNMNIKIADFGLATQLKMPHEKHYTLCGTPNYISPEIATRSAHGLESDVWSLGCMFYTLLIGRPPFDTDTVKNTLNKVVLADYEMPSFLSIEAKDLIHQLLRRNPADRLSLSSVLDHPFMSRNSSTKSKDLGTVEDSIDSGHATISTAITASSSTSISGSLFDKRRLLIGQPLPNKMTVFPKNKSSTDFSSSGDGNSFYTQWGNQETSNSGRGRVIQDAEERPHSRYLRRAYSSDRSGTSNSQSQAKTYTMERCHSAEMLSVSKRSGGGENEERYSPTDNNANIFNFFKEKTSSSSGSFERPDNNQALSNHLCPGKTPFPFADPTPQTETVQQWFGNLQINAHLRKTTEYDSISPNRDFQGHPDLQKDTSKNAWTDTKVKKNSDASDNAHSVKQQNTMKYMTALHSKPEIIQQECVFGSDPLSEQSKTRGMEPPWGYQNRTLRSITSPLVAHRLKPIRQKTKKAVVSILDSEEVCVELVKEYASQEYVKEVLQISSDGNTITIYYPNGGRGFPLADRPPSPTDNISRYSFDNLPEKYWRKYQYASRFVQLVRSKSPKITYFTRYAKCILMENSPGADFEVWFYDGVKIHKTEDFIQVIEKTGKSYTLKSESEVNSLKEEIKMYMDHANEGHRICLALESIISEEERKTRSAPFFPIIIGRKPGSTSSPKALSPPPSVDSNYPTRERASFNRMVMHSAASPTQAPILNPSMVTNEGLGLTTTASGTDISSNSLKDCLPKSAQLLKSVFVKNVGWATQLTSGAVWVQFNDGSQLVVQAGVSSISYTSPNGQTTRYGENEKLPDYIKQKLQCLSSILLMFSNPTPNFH
In words: Inhibition of recombinant SAK.

Assay [5] has as its target T2, NUAK family SNF1-like kinase 1 (Homo sapiens, UniProt O60285).
T2 sequence (O60285 whole entry): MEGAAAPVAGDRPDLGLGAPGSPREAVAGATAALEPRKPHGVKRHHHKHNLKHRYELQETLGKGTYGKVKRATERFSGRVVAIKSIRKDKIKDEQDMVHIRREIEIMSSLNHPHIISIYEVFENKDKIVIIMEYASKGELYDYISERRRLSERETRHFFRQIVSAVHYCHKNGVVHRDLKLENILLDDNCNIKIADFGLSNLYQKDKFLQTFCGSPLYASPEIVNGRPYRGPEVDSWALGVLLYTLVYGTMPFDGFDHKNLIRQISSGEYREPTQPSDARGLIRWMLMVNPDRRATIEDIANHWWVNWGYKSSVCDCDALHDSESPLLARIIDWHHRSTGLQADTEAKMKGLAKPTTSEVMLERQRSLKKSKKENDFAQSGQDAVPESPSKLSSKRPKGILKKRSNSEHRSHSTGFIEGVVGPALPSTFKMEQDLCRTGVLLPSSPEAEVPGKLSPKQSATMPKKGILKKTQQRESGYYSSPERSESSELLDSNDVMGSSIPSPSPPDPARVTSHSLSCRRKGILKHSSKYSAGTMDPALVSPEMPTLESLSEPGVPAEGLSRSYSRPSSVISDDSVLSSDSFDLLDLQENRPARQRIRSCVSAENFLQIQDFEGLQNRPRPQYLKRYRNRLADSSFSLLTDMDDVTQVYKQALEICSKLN
Briefly: Inhibition of recombinant ARK5.

Another assay concerns the target Insulin receptor (Homo sapiens, UniProt P06213). Briefly: Inhibition of recombinant INSR.
The next assay concerns the target Focal adhesion kinase 1 (Homo sapiens, UniProt Q05397). Briefly: Inhibition of recombinant FAK.
In assay [6] the target is Serine/threonine-protein kinase PLK1 (Homo sapiens, UniProt P53350). In words: Inhibition of recombinant PLK1.
Chain of Serine/threonine-protein kinase PLK1 (P53350 whole entry): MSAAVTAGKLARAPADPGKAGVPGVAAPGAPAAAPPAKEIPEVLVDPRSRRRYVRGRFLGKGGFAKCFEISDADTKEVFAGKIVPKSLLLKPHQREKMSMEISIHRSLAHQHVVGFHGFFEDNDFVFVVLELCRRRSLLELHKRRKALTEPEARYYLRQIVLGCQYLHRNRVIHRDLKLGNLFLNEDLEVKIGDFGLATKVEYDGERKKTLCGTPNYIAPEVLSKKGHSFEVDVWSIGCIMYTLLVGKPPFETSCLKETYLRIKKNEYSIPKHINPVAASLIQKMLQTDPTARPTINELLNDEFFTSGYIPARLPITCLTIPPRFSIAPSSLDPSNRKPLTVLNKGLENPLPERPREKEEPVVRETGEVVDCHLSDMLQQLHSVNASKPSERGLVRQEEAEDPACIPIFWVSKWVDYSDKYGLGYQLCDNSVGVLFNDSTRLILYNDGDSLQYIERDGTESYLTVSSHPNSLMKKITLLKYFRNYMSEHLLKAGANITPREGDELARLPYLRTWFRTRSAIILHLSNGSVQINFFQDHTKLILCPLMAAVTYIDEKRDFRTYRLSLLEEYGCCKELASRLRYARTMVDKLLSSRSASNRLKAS

pIC50: −log10 of the molar value.

Chain of Focal adhesion kinase 1 (Q05397 whole entry): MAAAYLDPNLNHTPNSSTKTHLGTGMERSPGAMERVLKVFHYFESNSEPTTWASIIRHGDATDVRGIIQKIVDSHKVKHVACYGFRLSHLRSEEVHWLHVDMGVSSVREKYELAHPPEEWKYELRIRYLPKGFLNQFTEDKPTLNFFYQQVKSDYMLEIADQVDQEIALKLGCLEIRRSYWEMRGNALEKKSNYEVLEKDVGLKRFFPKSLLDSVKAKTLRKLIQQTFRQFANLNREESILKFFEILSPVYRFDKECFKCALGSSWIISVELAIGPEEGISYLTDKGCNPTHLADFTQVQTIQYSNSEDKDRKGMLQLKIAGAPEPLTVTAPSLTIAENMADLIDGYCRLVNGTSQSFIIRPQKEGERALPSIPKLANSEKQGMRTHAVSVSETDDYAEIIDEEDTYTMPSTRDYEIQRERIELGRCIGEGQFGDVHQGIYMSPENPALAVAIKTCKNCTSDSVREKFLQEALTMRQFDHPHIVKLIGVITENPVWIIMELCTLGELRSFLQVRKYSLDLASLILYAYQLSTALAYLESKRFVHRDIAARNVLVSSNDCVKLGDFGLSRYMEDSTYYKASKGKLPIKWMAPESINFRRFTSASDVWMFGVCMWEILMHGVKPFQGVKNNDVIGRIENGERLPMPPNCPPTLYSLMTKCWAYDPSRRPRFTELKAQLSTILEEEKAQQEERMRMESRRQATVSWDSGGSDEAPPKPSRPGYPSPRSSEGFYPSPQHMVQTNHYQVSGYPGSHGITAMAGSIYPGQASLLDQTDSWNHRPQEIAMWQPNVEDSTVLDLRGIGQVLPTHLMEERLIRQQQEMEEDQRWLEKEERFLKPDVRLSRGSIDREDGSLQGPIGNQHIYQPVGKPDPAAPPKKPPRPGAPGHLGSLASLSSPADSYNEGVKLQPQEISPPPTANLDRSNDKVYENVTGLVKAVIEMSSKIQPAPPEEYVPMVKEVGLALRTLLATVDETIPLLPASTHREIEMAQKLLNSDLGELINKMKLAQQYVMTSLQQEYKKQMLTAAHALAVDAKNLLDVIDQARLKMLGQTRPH
Chain of Aurora kinase B (Q96GD4 whole entry): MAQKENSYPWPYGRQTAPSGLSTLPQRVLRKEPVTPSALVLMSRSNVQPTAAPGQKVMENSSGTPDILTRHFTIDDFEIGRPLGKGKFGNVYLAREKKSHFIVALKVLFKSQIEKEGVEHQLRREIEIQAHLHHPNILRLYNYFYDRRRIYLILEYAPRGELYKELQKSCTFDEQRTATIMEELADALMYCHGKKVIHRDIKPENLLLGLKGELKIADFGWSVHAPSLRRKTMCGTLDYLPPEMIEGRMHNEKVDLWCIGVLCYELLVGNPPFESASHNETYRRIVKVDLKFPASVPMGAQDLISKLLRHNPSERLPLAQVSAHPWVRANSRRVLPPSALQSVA
Chain of Insulin receptor (P06213 28-758 limits assumed): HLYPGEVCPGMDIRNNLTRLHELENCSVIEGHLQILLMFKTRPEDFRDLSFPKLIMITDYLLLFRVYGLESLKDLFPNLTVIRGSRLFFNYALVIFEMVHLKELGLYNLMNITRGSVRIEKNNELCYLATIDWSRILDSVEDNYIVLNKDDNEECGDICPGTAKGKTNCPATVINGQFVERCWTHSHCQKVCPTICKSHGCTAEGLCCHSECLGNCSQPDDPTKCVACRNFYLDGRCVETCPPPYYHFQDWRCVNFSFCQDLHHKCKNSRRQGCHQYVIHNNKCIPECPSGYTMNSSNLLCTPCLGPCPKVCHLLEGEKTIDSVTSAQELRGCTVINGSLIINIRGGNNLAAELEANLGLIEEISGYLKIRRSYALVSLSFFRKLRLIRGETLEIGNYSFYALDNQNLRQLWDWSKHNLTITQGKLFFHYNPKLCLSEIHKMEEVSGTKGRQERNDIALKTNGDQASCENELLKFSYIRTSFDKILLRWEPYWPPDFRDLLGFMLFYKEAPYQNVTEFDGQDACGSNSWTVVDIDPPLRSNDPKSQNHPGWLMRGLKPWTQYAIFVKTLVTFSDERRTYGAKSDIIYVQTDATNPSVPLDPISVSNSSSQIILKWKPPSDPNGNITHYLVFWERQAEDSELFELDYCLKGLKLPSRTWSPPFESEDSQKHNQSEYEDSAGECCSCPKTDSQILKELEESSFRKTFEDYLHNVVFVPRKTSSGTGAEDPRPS
Chain of Insulin receptor (P06213 763-1382 limits assumed): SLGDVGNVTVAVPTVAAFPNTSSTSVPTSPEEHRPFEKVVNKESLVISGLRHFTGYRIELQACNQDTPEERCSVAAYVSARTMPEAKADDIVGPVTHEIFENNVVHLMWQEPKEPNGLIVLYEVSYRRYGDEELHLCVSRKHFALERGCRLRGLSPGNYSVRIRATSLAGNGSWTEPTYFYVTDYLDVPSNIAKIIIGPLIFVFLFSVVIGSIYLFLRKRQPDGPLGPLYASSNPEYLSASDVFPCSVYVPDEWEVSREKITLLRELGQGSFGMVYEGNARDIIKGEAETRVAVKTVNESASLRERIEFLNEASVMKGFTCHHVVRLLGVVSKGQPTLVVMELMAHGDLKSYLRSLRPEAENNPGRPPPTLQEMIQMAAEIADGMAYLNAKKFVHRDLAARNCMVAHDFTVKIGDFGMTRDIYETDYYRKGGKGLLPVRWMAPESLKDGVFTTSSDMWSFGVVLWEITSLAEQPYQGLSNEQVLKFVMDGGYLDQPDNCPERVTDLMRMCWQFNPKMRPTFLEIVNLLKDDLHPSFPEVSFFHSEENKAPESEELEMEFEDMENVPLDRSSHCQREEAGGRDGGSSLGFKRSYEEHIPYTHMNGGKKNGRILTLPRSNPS

The pIC50 is the IC50 on a negative log10 scale, so that one unit is a factor of ten. As for `COc1cc(O)c2c(c1)-c1cc(O)c(O)cc1COC2=O` [Alterlactone], the pIC50 (in [1]; in assay [2]; at Aurora kinase B; in assay [3]; in [4]; in assay [5]) was under 4.46 each time. Further, the pIC50 (at Insulin receptor; on Focal adhesion kinase 1; in assay [6]) was under 4.46 in each case.
As to `COc1cc(O)c2c(c1)C1(OC2=O)C(=O)C(=O)CC1C` (stereo unspecified) [TALAROFLAVONE], the pIC50 (in assay [1]; in [2]; at Aurora kinase B; in [4]; in assay [5]; on Focal adhesion kinase 1) was under 4.44 each time. In [6], the pIC50 is under 4.44.
